Bioassay records: PubChem, several laboratories
Rows were chosen to be rich in hits. Some 4.9% of all compounds tested hit in one or more screens of this group.
NPY Y1 blocker: blocks the human neuropeptide Y Y1 receptor | P25929 | HEK293-CNG Y1 cells, membrane potential fluorescence; NPY at EC95, then isoproterenol | inhibition, % at 3.6 µM | 200,000 tested, 1% active;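 active = inhibition above the campaign mean inhibition of all tested compounds plus 3 SD, cut at about 20% in these data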
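Assay system: HEK293 cells with Y1 receptor plus CNG channel | Probe or stimulus: NPY (25 nM), isoproterenol (1 µM), Ro 20-1724 (25 µM) | Timing: Compound incubation 1 h at room temperature, readout 45 min post-stimulation | Measured by: Membrane-potential fluorescent dye readout | Benchmarks: High control isoproterenol alone, low control NPY with isoproterenol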
NPY Y2 blocker: NPY-Y2 (human) receptor antagonism. NPY-Y2 expressing cells, antagonist mode. inhibition, % at 2.7 µM. 140,000 tested, 0.99% active. AID 793; in the data active = inhibition above about 17%
Target sequence (P49146 whole entry, looked up): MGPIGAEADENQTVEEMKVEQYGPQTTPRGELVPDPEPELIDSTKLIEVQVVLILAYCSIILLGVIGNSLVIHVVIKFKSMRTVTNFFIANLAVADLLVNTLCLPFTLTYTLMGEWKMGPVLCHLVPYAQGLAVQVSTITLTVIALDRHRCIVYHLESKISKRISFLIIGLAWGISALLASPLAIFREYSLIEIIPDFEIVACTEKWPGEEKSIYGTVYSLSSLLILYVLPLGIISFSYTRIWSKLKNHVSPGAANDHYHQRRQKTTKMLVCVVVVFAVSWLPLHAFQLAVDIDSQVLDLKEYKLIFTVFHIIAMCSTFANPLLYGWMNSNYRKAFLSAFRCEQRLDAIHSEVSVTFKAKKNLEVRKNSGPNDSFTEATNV
WT yeast gro inh: growth inhibition of WT yeast, mitochondrial fusion screen | AID 1362 | mitochondrial fusion phenotypic screen, WT strain | 190,000 tested, 2.1% active | inhibition, % at 10 µM; in the data active = inhibition above about 58%; tested in S. cerevisiae
RAM inhibit: blocks the yeast RAM network; S. cerevisiae dse1pr::URA3 reporter, 5-FOA growth OD615, 2 d; analog-sensitive cbk1-as2 kinase mutant strain; inhibition, % at 50 µM; 190,000 tested, 1.8% active;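 active = inhibition above a set limit, 3 SD over mean compound inhibition, cut at about 8.4% in these data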;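 also: inhibition rescues growth on 5-FOA so higher OD means more RAM inhibition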
NPY2 pot ag: potentiates or activates human NPY-Y2 receptor; activation, % at 3.6 µM; cells expressing NPY-Y2, potentiator/agonist read-out; 220,000 tested, 0.45% active; in the data active = activation above about 27%;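 also: cells stimulated with NPY near EC25 plus isoproterenol at EC100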
NPY1 pot ag: potentiators or agonists of human neuropeptide Y receptor Y1; P25929; NPY-Y1 expressing cells, potentiator/agonist activation; activation, % at 3.6 µM; 220,000 tested, 0.37% active; AID 1304; in the data active = activation above about 33%, passing the limit was not always enough;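 also: cells stimulated with NPY at EC10 then isoproterenol at EC100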
A number is an active result; 0 = inactive; - = no result given.

SMILES	NPY Y1 blocker	NPY Y2 blocker	WT yeast gro inh	RAM inhibit	NPY2 pot ag	NPY1 pot ag
CC(C)c1ccc(NC(=S)NCCc2c[nH]c3ccccc23)cc1	0	0	67	0	0	0
C=CCn1c(=O)c2ccccc2n2c(SCC(=O)c3ccccc3)nnc12	0	0	0	0	0	0
COc1ccc(OCC(=O)N2CCN(c3nnc(-c4ccc(C)cc4)c4ccccc34)CC2)cc1	-	-	-	-	0	0
C=CCc1ccccc1OCC(O)CN(C(C)C)C(C)C (configuration not stated)	0	0	0	0	97	103
CC(C)Oc1ccc(C(=O)N(CN2CCCC2=O)c2ccc(F)cc2)cc1	0	0	0	0	0	0
Cn1c(=O)c(NC2CCCCC2)c2c3c(cccc31)C(=O)c1ccccc1-2	0	-	59	0	0	0
COc1c(C(=O)Nc2ccc(Cc3ccncc3)cc2)ccc2ccccc12	0	0	68.4	0	0	0
COc1ccc(C(=O)c2c(C)c3ccccc3n2CC(O)CNC(C)C)cc1 (configuration not stated)	0	0	0	0	0	0
Cc1cc(OCCOc2cccc3cccnc23)cc(C)c1Cl	0	0	-	0	0	0
CCc1nnc(NC(=O)CSc2nnc(COc3ccc(C)cc3)n2-c2ccccc2)s1	0	0	0	8.7	0	0
COCCNC(=S)Nc1ccc(Cl)c(Cl)c1	0	-	0	0	0	0
O=S(=O)(c1ccc(Cl)cc1)N1CCN(S(=O)(=O)N2CCCCCC2)CC1	0	-	0	0	0	0
CCOC(=O)c1c(C)n(OCc2ccccc2)c2ccc3nonc3c12	0	0	0	10	0	0
Cc1ccc(NC(=O)CC2S/C(=N/N=C/c3c[nH]c4ccccc34)NC2=O)cc1 (configuration not stated)	0	0	0	0	0	0
CCNc1c2c3c(cccc3n(C)c1=O)C(=O)c1ccccc1-2	0	0	0	0	0	0
CCSc1nnc(NC(=O)c2c(-c3ccccc3Cl)noc2C)s1	0	0	0	0	0	0
CC(C1CC1)N(Cc1ccccc1)C(=S)Nc1ccccc1Cl (configuration not stated)	0	-	0	8.6	0	0
Nc1ccccc1Nc1cc(-c2cccc(Cl)c2)nn1-c1ccccc1	0	0	75.0	0	0	0
O=C1C2CC=C(Cl)CC2C(=O)N1CC1OCCc2ccccc21 (configuration not stated)	0	0	0	0	0	0
CCCCCCCCC[n+]1cccc2c3ccccc3ccc21	55	19	0	0	0	0
Clc1ccc(Cl)c(-c2ccc(/C=N/c3ncn[nH]3)o2)c1	0	0	0	0	0	0
Cc1ccccc1OCC(O)CN (configuration not stated)	0	0	0	0	44	80
S=C1NC(C23CC4CC(CC(C4)C2)C3)=CC(c2ccc3c(c2)OCO3)N1 (configuration not stated)	0	-	77	0	0	0
O=P(OC1CCCCC1)(OC1CCCCC1)C(O)c1c(Cl)cccc1Cl (configuration not stated)	0	0	71	0	0	0
CCOC(=O)c1sc2nc(C)nc(N3CCCCC3C)c2c1C (configuration not stated)	0	-	0	0	0	0
SMILES	NPY Y1 blocker	NPY Y2 blocker	WT yeast gro inh	RAM inhibit	NPY2 pot ag	NPY1 pot ag
Cc1cccc(C)c1-n1cccc1/C=C1\SC(=S)N(c2cccc(C(=O)O)c2)C1=O	0	-	84	0	0	0
COc1ccccc1N1C(=O)CC1(C#N)c1ccc(OCc2ccccc2)cc1 (configuration not stated)	0	0	0	0	0	0
Cc1cc(/C=C2/C(=O)NN(c3ccccc3)C2=O)c(C)n1-c1ccc(O)cc1	0	0	0	9.9	0	0
CCOc1ccccc1C(=O)Nc1ccsc1C(=O)OC	21	20	0	0	0	0
Cc1ccc(OCC(=O)N2CCN(c3nnc(-c4ccc(C)cc4)c4ccccc34)CC2)cc1	0	0	79	0	0	0
O=C1/C(=C/c2ccncc2)CCc2ccccc21	-	-	-	-	0	0
COc1ccc(/C(C)=N/N=C(N)N)c(OC)c1	-	-	-	-	0	0
O=S(=O)(CCN1CCN(C(c2ccccc2)c2ccccc2)CC1)C(F)(F)F	0	0	0	0	0	0
CCc1nc(N2CCC3(CC2)OCCO3)c2nnn(Cc3ccccc3Cl)c2n1	0	0	0	0	0	0
Cn1c(CSCc2ccccc2Cl)n[nH]c1=S	0	-	0	0	0	0
O=C(CCSc1nc(-c2ccco2)cc(C(F)(F)F)n1)N1CCN(c2ccccc2)CC1	0	0	61.8	0	0	0
Cc1ccc2nc(-c3ccc4c(c3)OCCO4)cc(C(=O)O)c2c1	0	0	0	0	0	0
COc1ccc(CCNc2oc(-c3ccc(OC)c(OC)c3)nc2C#N)cc1	0	0	0	11	0	0
COc1ccc(C2=Nc3cccc4cccc(c34)N2)cc1	0	0	65.7	0	0	0
CC(C)C[C@H](NC(=O)c1nc[nH]c1C(=O)NCCCCCNC(=O)OC(C)(C)C)C(=O)OCc1ccccc1	0	-	0	10	36	39
Cc1cc(NC(=S)N(Cc2ccc(Br)cc2)Cc2ccc(C(=O)O)cc2)ccc1Cl	0	-	70	0	0	0
CC(C)c1ccc(OCc2nc(-c3ccccn3)no2)c(Br)c1	0	0	79	0	0	0
Cc1ccc(SC(C)C(=O)Nc2ccccc2-c2ccccc2)cc1 (configuration not stated)	0	0	78	0	0	0
Cc1ccc(C(C)NC(=O)/C(C#N)=C\c2c(C)[nH]c3ccccc23)cc1 (configuration not stated)	0	0	88	0	0	0
O=C1C=C(NCc2ccc(Cl)cc2Cl)C2(CCCCC2)O1	26.4	25.9	0	0	0	0
Cc1ccc(-n2c(C)cc(C=C(C#N)C#N)c2C)cc1	32	18	0	0	0	0
CCC(C)n1c(SCc2ccccc2)nc2ccsc2c1=O (configuration not stated)	0	0	65	0	0	0
CCOC(=O)C1CCN(C(=O)CN(Cc2ccccc2)S(C)(=O)=O)CC1	0	0	0	0	0	0
CC1Cc2ccccc2N1C(=S)NC(=O)c1cccc(Br)c1 (configuration not stated)	0	0	0	0	0	0
CCOc1nc(-c2ccncc2)nc2ccccc12	0	0	0	0	0	0
CCC(=O)N(CCC1(C(C)C)CCOC(C)(C)C1)Cc1ccco1 (configuration not stated)	0	0	0	0	0	0
CCOc1ccc(-c2ccc(SCC(=O)Nc3nnc(CC)s3)nn2)cc1	0	-	0	0	0	0
